Published values gathered from unrelated publications.
Protocols differ between the studies behind these lines.
Observed: metabolic stability

CC(C)N(c1ccc(C#N)cc1)c1ccc(NC(=O)CN(C)c2ccccc2N2CCCC2=O)cn1 — hepatocyte CLint (rat, hepatocytes): 92 µL/min/10⁶ cells
Cc1cc(S(=O)(=O)NC2CC(N3CCN(CC4CCN(c5cccc6c5n(C)c(=O)n6C5CCC(=O)NC5=O)CC4)CC3)C2)ccc1Nc1ncc(C(F)(F)F)c(N2CCC[C@](C)(O)C2)n1 (stereo partly shown) — scaled CLint (rat, liver microsomes; 1 µM): < 21 mL/min/kg
N#Cc1ccc(-c2csc(CNC(=O)[C@H]3CCCN(C(=O)N4CCCC4)C3)n2)cc1 — microsomal CLint (male Sprague-Dawley rat, liver microsomes; 0.5 µM): 223 µL/min/mg
CNS(=O)(=O)c1ccc(Nc2ncc(C(F)(F)F)c(N3CCC[C@](C)(O)C3)n2)c(C)c1 — scaled CLint (rat, liver microsomes; 1 µM): 40 mL/min/kg
CCOCC(=O)N1CCC[C@H](C(=O)NCc2nc(-c3ccc(C)nc3)cs2)C1 — microsomal CLint (male Sprague-Dawley rat, liver microsomes; 0.5 µM): 19 µL/min/mg
CN(CC(=O)Nc1ccc(N(C)c2ccc(Cl)c(F)c2)cc1)c1ccccc1N1CCCC1=O — hepatocyte CLint (rat, hepatocytes): 79 µL/min/10⁶ cells
CNS(=O)(=O)c1ccc(Nc2ncc(C(F)(F)F)c([C@H]3CC[C@](C)(O)CC3)n2)c(C)c1 — scaled CLint (rat, liver microsomes; 1 µM): 30 mL/min/kg
O=C(NCc1nc(-c2ccc(C(F)(F)F)cc2)cs1)[C@H]1CCCN(C(=O)COCCN2CCCC2)C1 — microsomal CLint (male Sprague-Dawley rat, liver microsomes; 0.5 µM): 34 µL/min/mg
Cc1cc(S(=O)(=O)NC2CCC(CC3CCN(c4ccc(C5CCC(=O)NC5=O)cc4)CC3)CC2)ccc1Nc1ncc(C(F)(F)F)c(N2CCC[C@](C)(O)C2)n1 (stereo partly shown) — scaled CLint (rat, liver microsomes; 1 µM): < 21 mL/min/kg
N#Cc1ccc(C[C@H](Nc2nnc(-c3cccc(F)c3)s2)C(=O)N2CCc3ccccc32)cc1 — microsomal CLint (rat, liver microsomes; 10 µM, pH 7.4): 14.7 µL/min/mg
Cc1ccc(N(C)c2ccc(NC(=O)CN(C)c3ccccc3N3CCCC3=O)cc2)cc1 — hepatocyte CLint (rat, hepatocytes): > 92 µL/min/10⁶ cells
COc1cc(NC(=O)Cn2cc(Cl)c3ccc(-c4cnn(C)c4)cc32)cc(OC)c1OC — hepatocyte CLint (rat, hepatocytes): < 1 µL/min/10⁶ cells
Cc1ccc(Oc2ccc(NC(=O)CNc3ccccc3-n3cncn3)cc2)cc1 — hepatocyte CLint (rat, hepatocytes): 46 µL/min/10⁶ cells
COc1cc(-c2cc(C(C)=O)n3ccccc23)c(OC)cc1Cn1ccnc1 — scaled CLint (rat, liver microsomes; 1 µM, pH 7.4): 145 mL/min/kg
Cc1cc(S(=O)(=O)NC2CC(N3CCN(CC4CCN(c5cccc6c5n(C)c(=O)n6C5CCC(=O)NC5=O)CC4)C4(CC4)C3)C2)ccc1Nc1ncc(C(F)(F)F)c(N2CCC[C@](C)(O)C2)n1 (stereo partly shown) — scaled CLint (rat, liver microsomes; 1 µM): < 21 mL/min/kg
COc1cnc(Nc2cnnc3ccc(-c4ccc(N5CCN(C)CC5)cc4)cc23)nc1 — hepatocyte CLint (rat, hepatocytes): > 300 µL/min/10⁶ cells
CNS(=O)(=O)c1ccc(Nc2ncc3cc(Cl)c(=O)n(C4CCCC4)c3n2)c(C)c1 — scaled CLint (rat, liver microsomes; 1 µM): 70 mL/min/kg
Cc1ccc(Nc2cnnc3ccc(-c4ccc(N5CCCN(C)CC5)cc4)cc23)cn1 — hepatocyte CLint (rat, hepatocytes): 10 µL/min/10⁶ cells
N#Cc1ccc(-c2csc(CNC(=O)[C@H]3CCCN(C(=O)COCCF)C3)n2)cc1 — microsomal CLint (male Sprague-Dawley rat, liver microsomes; 0.5 µM): 40 µL/min/mg
Cc1ccc(Oc2ccc(NC(=O)COc3ccccc3N3CCCC3=O)cc2)cc1 — hepatocyte CLint (rat, hepatocytes): 68 µL/min/10⁶ cells
CONC(=O)N1CCC[C@H](C(=O)NCc2nc(-c3ccccc3)cs2)C1 — microsomal CLint (male Sprague-Dawley rat, liver microsomes; 0.5 µM): 18 µL/min/mg
Cc1cc(S(=O)(=O)N[C@H]2CC[C@H](N3CCN(CC4CCN(c5cccc6c5n(C)c(=O)n6C5CCC(=O)NC5=O)CC4)CC3)CC2)ccc1Nc1ncc(C(F)(F)F)c(N2CCC[C@](C)(O)C2)n1 (stereo partly shown) — scaled CLint (rat, liver microsomes; 1 µM): < 21 mL/min/kg
O=C(NCc1nc(-c2ccc(C(F)(F)F)cc2)cs1)[C@H]1CCCN(C(=O)CO[C@H]2CCCNC2)C1 — microsomal CLint (male Sprague-Dawley rat, liver microsomes; 0.5 µM): 3.6 µL/min/mg
CC(C)N(c1ccc(Cl)c(F)c1)c1ccc(NC(=O)CN(C)c2ccccc2N2CCCC2=O)cn1 — hepatocyte CLint (rat, hepatocytes): 62 µL/min/10⁶ cells
CCOCC(=O)N1CCC[C@H](C(=O)NCc2nc(-c3ccc(C#N)nc3)cs2)C1 — scaled CLint (male Sprague-Dawley rat, hepatocytes; 0.5 µM): 17 mL/min/kg
Cc1ccc(-c2nnc(N[C@@H](Cc3ccc(C#N)cc3)C(=O)N3CCc4ccccc43)o2)cc1 — microsomal CLint (rat, liver microsomes; 10 µM, pH 7.4): 49.5 µL/min/mg
CCN(c1ccc(C)cc1)c1ccc(NC(=O)CN(C)c2ccccc2N2CCCC2=O)cn1 — hepatocyte CLint (rat, hepatocytes): > 92 µL/min/10⁶ cells
N#Cc1ccc(C[C@H](Nc2nnc(-c3ccc(Br)cc3)s2)C(=O)N2CCc3ccccc32)cc1 — microsomal CLint (rat, liver microsomes; 10 µM, pH 7.4): 46.2 µL/min/mg
C[C@H]1CN(c2ccc(C3CCC(=O)NC3=O)cc2F)CCN1CC12CCC(NS(=O)(=O)c3ccc(Nc4ncc(C(F)(F)F)c(N5CCC[C@](C)(O)C5)n4)c(F)c3)(CC1)CO2 (stereo partly shown) — scaled CLint (rat, liver microsomes; 1 µM): < 21 mL/min/kg
CCONC(=O)N1CCC[C@H](C(=O)NCc2nc(-c3ccc(C#N)cc3)cs2)C1 — scaled CLint (male Sprague-Dawley rat, hepatocytes; 0.5 µM): 41 mL/min/kg
Cc1ccc(N(C)c2ccc(NC(=O)CN(C)c3ccccc3N3CCCC3=O)cn2)cc1 — hepatocyte CLint (rat, hepatocytes): > 92 µL/min/10⁶ cells
